Shown are actives, neighbours in structure and some others; about 1.7% of the full set was active somewhere.
TPT1 inh: C. albicans TPT1 enzyme inhibition. 0.81% of 300,000 active. inhibition, % at 5 µM. recombinant caTPT1, FP RNA substrate dephosphorylation;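 active means inhibition above the mean of all tested compounds plus 3 SD, set per screening campaign, cut at about 24% in these data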
HNF4A DNA FP: change in binding of human HNF4 alpha to DNA. HNF4a-FITC DNA binding, fluorescence polarization, 1 h. activity change, % at 10 µM. 0.3% of 360,000 active. P41235; in the data active means activity change above about 30%, passing the limit was not always enough
IDE inh: inhibitors of human insulin-degrading enzyme in cells | P14735 | HEK cells, FAbetaB cleavage, fluorescence polarization | inhibition, % at 5.59 µM | 0.41% of 320,000 active | AID 434962;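 active means percent inhibition above the average of all tested compounds plus 3 SD, set per screening campaign, cut at about 16% in these data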;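 further: IDE supplied by intact live HEK cells; FP after avidin binding of uncleaved biotin substrate so inhibition keeps polarization high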
Target sequence (P14735 whole entry, looked up): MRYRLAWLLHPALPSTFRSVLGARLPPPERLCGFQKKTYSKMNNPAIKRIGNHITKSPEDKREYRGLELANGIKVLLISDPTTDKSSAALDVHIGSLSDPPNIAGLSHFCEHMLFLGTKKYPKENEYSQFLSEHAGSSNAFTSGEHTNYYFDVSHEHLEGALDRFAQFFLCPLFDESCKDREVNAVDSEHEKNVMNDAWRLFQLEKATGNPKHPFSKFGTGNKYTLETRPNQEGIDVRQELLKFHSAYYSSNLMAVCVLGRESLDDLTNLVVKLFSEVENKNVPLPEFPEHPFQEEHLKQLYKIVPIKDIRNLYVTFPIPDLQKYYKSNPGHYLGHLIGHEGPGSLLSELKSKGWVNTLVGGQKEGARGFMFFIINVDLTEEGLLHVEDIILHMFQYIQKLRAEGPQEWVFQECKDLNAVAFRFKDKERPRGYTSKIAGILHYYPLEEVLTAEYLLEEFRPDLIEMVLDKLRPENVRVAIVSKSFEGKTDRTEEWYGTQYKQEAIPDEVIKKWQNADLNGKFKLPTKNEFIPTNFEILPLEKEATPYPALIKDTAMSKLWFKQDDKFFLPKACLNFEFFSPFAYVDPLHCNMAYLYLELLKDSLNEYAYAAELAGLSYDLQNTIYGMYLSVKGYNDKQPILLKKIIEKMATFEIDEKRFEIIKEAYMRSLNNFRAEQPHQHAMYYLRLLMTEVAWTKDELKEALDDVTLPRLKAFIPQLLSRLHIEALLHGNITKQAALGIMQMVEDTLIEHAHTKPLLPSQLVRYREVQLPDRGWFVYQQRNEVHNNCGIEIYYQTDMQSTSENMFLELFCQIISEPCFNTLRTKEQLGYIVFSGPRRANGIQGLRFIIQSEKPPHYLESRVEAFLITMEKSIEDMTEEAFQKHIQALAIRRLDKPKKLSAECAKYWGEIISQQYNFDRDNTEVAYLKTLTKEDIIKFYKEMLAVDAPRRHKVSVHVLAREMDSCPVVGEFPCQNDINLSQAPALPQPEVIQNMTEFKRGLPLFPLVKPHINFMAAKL
Rpn11 inh: blocks the human proteasome subunit Rpn11. O00487. human 26S proteasome, Ub4-pepOG fluorescence polarization; 20S core pre-blocked with epoxomicin. inhibition, % at 20 µM. 0.59% of 360,000 active;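 active means inhibition at 20 µM, scaled to each plate's controls, above about 33%, limit read from the data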
CSN inh: CSN deneddylation inhibition | Q92905 | Purified CSN, SCF-Nedd8-OG deneddylation, fluorescence polarization | inhibition, % at 12.5 µM | 0.38% of 360,000 active | AID 651999;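 active means pattern-corrected inhibition above about 35%, with an unprinted fluorescence ratio check between 0.5 and 1.5, limit read from the data, passing the limit was not always enough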
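Assay system: Purified human Csn5 enzyme expressed in HEK293T cells | Amount: Enzyme 0.24 nM | Measured by: Fluorescence polarization readout | Medium: Tris/NaCl/DTT buffer, pH 7.5 | Compound dosing: One concentration, 12.5 µM, 0.25% DMSO | Times: 90 min incubation of compound, enzyme and substrate at room temperature | Control set: no-enzyme wells high, enzyme-with-substrate wells low | Read-out: % inhibition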
IDE act: boosts human insulin-degrading enzyme activity in HEK cells | FAbeta-B cleavage, fluorescence polarization; 0% vehicle, 100% cell-free pure enzyme wells | P14735 | activation, % at 5.96 µM | 0.073% of 340,000 active | AID 493087;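 active means activation above the mean of all tested compounds plus 3 SD, set per screening campaign, cut at about 17% in these data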
caTPT1 confirm: TPT1 (C. albicans) inhibition, confirmation. recombinant caTPT1, fluorescence polarization, RNase T1 coupled. inhibition, % at 5 µM. shares compounds with TPT1 inh. 74% of 2,400 active;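 active means inhibition above the primary screen limit, the mean inhibition of all tested compounds plus 3 SD, cut at about 25% in these data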
RNase T1 inh: blocks Aspergillus oryzae RNase T1, a TPT1 counter-screen | shares compounds with TPT1 inh | RNase T1 cleavage, fluorescence polarization, 1536-well | inhibition, % at 5 µM | 83% of 2,400 active | AID 2153;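 active means inhibition above the solvent-only control well mean plus 3 SD, limit set per screening run, cut at about 23% in these data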;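 further: inhibitors block cleavage so intact labeled substrate keeps polarization high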
IDE inh confirm: cellular human IDE inhibition, confirmation; shares compounds with IDE inh; HEK cells, FAbetaB cleavage, fluorescence polarization; inhibition, % at 5.59 µM; 51% of 1,200 active; AID 435028;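 active means mean inhibition across triplicate wells above the cutoff set by the earlier primary insulin-degrading enzyme screen, cut at about 16% in these data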
HEK cytotox: kills HEK cells in IDE inhibitor counter-screen; 28% of 1,200 active; AID 449730; HEK293 cytotoxicity, ATP luminescence; shares compounds with IDE inh; inhibition, % at 5.59 µM; in the data active means inhibition above about 22%
Rpn11 confirm: confirmation of human proteasome Rpn11 inhibitors | shares compounds with Rpn11 inh | purified human 26S proteasome, Ub4-pepOG fluorescence polarization; proteasome pretreated with epoxomicin | inhibition, % at 20 µM | 29% of 1,900 active | AID 602318
MMP-2 counter-1: blocks human MMP-2, flagging nonselective RPN11 hits | shares compounds with Rpn11 inh | recombinant MMP-2, FRET peptide cleavage fluorescence | inhibition, % at 20 µM | 4% of 1,900 active;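 further: human MMP-2 activated beforehand with APMA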
Thrombin inh: thrombin (bovine) inhibition counter-screen | shares compounds with Rpn11 inh | bovine thrombin cleavage of Ub4-pepOG, fluorescence polarization | inhibition, % at 20 µM | 13% of 1,900 active;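 active means mean inhibition at least 40% at 20 µM, or signal 3 deviations below plate average, so some actives read negative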
CSN deneddyl val: Csn5 (human) deneddylation inhibition, single-concentration validation; shares compounds with CSN inh; Csn5 deneddylation of SCF-Nedd8OG, fluorescence polarization, 90 min; inhibition, % at 16.6 µM; 62% of 540 active; in the data active means inhibition above about 50%
MMP-2 counter-2: MMP-2 (human) inhibition, counter-screen for CSN hits | 33% of 540 active | shares compounds with CSN inh | recombinant MMP-2, FRET substrate fluorescence, 60 min | inhibition, % at 16.6 µM | AID 720655;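 active means corrected plate-normalized z-score of 5 or more, or -5 or less, or inhibition of 15% or more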
Thrombin counter: blocks bovine thrombin in a CSN deneddylation counter-screen. shares compounds with CSN inh. bovine thrombin cleavage of Ub4-pepOG, fluorescence polarization. inhibition, % at 16.6 µM. 49% of 540 active. AID 720656;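 active means inhibition at or above a set limit, with a fluorescence interference ratio between 0.5 and a set maximum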
Each line names hits and unclear results; the compound was inactive in the other large screens (follow-up assays come after a bar, where shown). Unless noted, no stated cut-off is given here; in the data, active means inhibition above about 40%; inactive means the rest.

COc1ccc(/C=c2\sc3nc(=O)c(C)nn3c2=O)c(OC)c1	none
COc1cc(/C=C2\SC(=S)N(NC(=O)c3ccc(O)cc3)C2=O)ccc1O	TPT1 inh 35, HNF4A DNA FP 50, IDE inh 85, CSN inh 50 (not shown: Rpn11 inh) | caTPT1 confirm 39 | RNase T1 inh 52 | IDE inh confirm 150 | HEK cytotox inactive | CSN deneddyl val 53 | MMP-2 counter-2 inactive | Thrombin counter 65
CCNC(=O)c1cc2c(c(-c3cccc(-c4ccccc4F)c3)n1)[C@@H](CCO)N(C(=O)CC)C2	none (no result: TPT1 inh, IDE inh, Rpn11 inh, IDE act)
COc1cccc(C(CCc2cc(OC)c(OC)c(OC)c2)NC(C)=O)c1 (stereo not given)	none (no result: TPT1 inh, IDE inh)
O=c1cc(O)c2c(=O)n(Cc3ccccc3)c3ccccc3c2o1	none
CCOC(=O)C1=C(O)/C(=C\c2ccc(O)c(OCC)c2)N=C1C	none
O=C1/C(=C\c2ccc(O)cc2)SC(=S)N1/N=C/c1ccc(O)cc1	TPT1 inh 65, HNF4A DNA FP 106, IDE inh 75, CSN inh 94 (not shown: Rpn11 inh) | caTPT1 confirm 62 | RNase T1 inh 68 | IDE inh confirm 98 | HEK cytotox inactive | CSN deneddyl val inactive | MMP-2 counter-2 inactive | Thrombin counter 86
COc1cc(/C=C2\SC(c3ccc(C)cc3)=NC2=O)ccc1O	TPT1 inh 80, HNF4A DNA FP 78, Rpn11 inh 142, CSN inh 72 | caTPT1 confirm 98 | RNase T1 inh 101 | CSN deneddyl val inactive | MMP-2 counter-2 inactive | Thrombin counter 50
CCC/C=C/c1ccc(CN2C(C)C(=O)N(Cc3cn(CCC4OCCCO4)nn3)CCS2(=O)=O)cc1 (stereo not given)	none (no result: TPT1 inh, IDE inh, IDE act)
CN1CCN(C(=O)C[C@H]2CC[C@H]3[C@@H](COC[C@@H](O)CN3C(=O)C3CCCC3)O2)CC1	none (no result: TPT1 inh, IDE inh, Rpn11 inh, IDE act)
COc1cc(/C=C2\SC(=S)N(Nc3ncc(C(F)(F)F)cc3Cl)C2=O)ccc1O	TPT1 inh 27, HNF4A DNA FP 82, IDE inh 51, Rpn11 inh 72, CSN inh 67 | caTPT1 confirm 32 | RNase T1 inh 43 | IDE inh confirm 129 | HEK cytotox inactive | Rpn11 confirm 75 | MMP-2 counter-1 inactive | Thrombin inh 75 | CSN deneddyl val 78 | MMP-2 counter-2 inactive | Thrombin counter 61
N#C/C(=C\c1ccc(N2CCOCC2)o1)C(=O)NCCc1ccccc1	TPT1 inh active, IDE inh 72, CSN inh 98 (not shown: Rpn11 inh) | caTPT1 confirm 181 | RNase T1 inh 171 | IDE inh confirm 78 | HEK cytotox inactive | CSN deneddyl val active | MMP-2 counter-2 inactive | Thrombin counter inactive
N#C/C(=C\c1ccc(N2CCOCC2)o1)C(=O)NC1CCCCC1	TPT1 inh 163, IDE inh 46, CSN inh 77 (not shown: Rpn11 inh) | caTPT1 confirm 177 | RNase T1 inh 169 | IDE inh confirm 48 | HEK cytotox inactive | CSN deneddyl val 141 | MMP-2 counter-2 inactive | Thrombin counter 65
Nc1ccn([C@@H]2O[C@H](C(=O)N[C@H](CO)c3ccccc3)[C@@H](O)[C@H]2O)c(=O)n1	none (no result: TPT1 inh, IDE inh, IDE act)
COc1ccc(N=C2NC(=O)/C(=C/c3ccc(O)c(OC)c3)S2)cc1	TPT1 inh 32, IDE inh 25, Rpn11 inh 145, CSN inh 37 | caTPT1 confirm 44 | RNase T1 inh 52 | IDE inh confirm 32 | HEK cytotox inactive | Rpn11 confirm 49 | MMP-2 counter-1 inactive | Thrombin inh 68 | CSN deneddyl val 64 | MMP-2 counter-2 inactive | Thrombin counter 35
COc1cc(/C=C2\SC(=S)N(NC(=O)c3cccnc3)C2=O)ccc1O	TPT1 inh 25, HNF4A DNA FP 52, IDE inh 114, CSN inh 39 (not shown: Rpn11 inh) | caTPT1 confirm 34 | RNase T1 inh 42 | IDE inh confirm 159 | HEK cytotox inactive | CSN deneddyl val 65 | MMP-2 counter-2 inactive | Thrombin counter 35
CCOc1ccc(C2NC(=O)C(C#N)=C(S)N2c2cccc(C)c2)cc1OC (stereo not given)	none
NC(N)=N/N=C/c1ccc(Cl)c(Cl)c1	none (no result: IDE act)
CC(C)N1C(=O)NC2NC(=O)N(C(C)C)C21 (stereo not given)	none (no result: TPT1 inh, IDE inh, IDE act)
CCOC(=O)COc1ccc(Br)cc1/C=C\c1[nH]c(=O)[nH]c(=O)c1[N+](=O)[O-]	none
COc1ccccc1N=C1NC(=O)/C(=C/c2ccc(N(C)C)cc2)S1	TPT1 inh 119, IDE inh 53, CSN inh 41 (not shown: Rpn11 inh) | caTPT1 confirm 131 | RNase T1 inh 125 | IDE inh confirm 56 | HEK cytotox 53 | CSN deneddyl val 153 | MMP-2 counter-2 -25 | Thrombin counter 21
COCCN1C(=O)C(C(=O)OC)CC2=C1CC(C)(C)CC2=O (stereo not given)	none (no result: TPT1 inh, IDE inh)
CC1=CN2C(=N)/C(=C/c3ccc([N+](=O)[O-])o3)C(=O)N=C2S1	TPT1 inh 77, HNF4A DNA FP 66, CSN inh 102 (not shown: Rpn11 inh) | caTPT1 confirm 118 | RNase T1 inh 118 | CSN deneddyl val 52 | MMP-2 counter-2 inactive | Thrombin counter 92

Compound activity deposited in PubChem by several laboratories.
